Laboratory results taken from ChEMBL document CHEMBL4715754, “Slowing down fat digestion and absorption by an oxadiazolone inhibitor targeting selectively gastric lipolysis” (2016).

How the values were obtained:
[1] = target: T1, Gastric triacylglycerol lipase (Canis lupus familiaris) (UniProt P80035); assay: Inhibition of recombinant dog gastric lipase assessed as lipolysis level at 4.9 mg/ml under gastric phase at pH 5.5 using liquid test meal measured up to 30 mins (reference value: 22.3 +/- 1.4 %); design: scale not given: the % may be the effect or the level left; conditions: time min <=30
T1 sequence (whole entry): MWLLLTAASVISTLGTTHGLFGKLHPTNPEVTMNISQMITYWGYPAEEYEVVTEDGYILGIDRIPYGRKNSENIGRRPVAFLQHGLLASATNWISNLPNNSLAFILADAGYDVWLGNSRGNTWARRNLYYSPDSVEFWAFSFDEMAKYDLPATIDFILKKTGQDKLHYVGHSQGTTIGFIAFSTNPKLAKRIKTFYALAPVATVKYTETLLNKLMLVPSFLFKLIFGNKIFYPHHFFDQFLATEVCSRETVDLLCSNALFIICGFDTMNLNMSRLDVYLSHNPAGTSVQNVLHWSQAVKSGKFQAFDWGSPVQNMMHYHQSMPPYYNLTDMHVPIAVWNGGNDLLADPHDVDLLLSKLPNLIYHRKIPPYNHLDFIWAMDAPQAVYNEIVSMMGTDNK
In short: (§1)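 In vitro two-phase digestion at 37 °C, 1,000 rpm: 15 mL liquid or solid test meal (506 mg TAG) was premixed with 7.262 µmol inhibitor in DMSO (DMSO-only control). Gastric phase: DGL 17 µg/mL final, pH 5.5. Duodenal phase from 30 min: pancreatic extract plus bovine bile added (PPL 250 µg/mL, bile salts 4.0 mM), pH 6.25. Lipids in samples were quantified by TLC-FID; LL% is (MAG+FFA) relative to 3×initial TAG; n = 3.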

[2] = target: T1, Gastric triacylglycerol lipase (Canis lupus familiaris); assay: Inhibition of recombinant dog gastric lipase assessed as lipolysis level at 4.9 mg/ml under gastric phase at pH 5.5 using solid test meal measured up to 30 mins (reference value: 13 +/- 1.2 %); design: scale not given: the % may be the effect or the level left; conditions: time min <=30; in short: as §1
[3] = target: T2, Pancreatic triacylglycerol lipase (Sus scrofa) (UniProt P00591); conditions: dose 4.9 mg/ml, time 30-90 min
T2 sequence (whole entry): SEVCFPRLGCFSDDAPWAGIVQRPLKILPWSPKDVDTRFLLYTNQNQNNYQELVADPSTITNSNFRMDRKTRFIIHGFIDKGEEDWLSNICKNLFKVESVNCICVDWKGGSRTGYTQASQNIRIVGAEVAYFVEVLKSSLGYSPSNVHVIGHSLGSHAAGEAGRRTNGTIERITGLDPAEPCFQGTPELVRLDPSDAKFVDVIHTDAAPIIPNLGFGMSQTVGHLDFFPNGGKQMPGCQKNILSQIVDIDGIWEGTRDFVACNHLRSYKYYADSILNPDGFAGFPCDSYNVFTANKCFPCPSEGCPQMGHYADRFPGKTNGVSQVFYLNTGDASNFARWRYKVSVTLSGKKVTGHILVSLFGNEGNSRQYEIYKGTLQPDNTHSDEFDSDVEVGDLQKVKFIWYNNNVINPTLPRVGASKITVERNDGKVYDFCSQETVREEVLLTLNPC

[4] = target: T2, Pancreatic triacylglycerol lipase (Sus scrofa); conditions: dose 4.9 mg/ml, time 30-90 min; remark: listed apart in the source
[5] = target: T2, Pancreatic triacylglycerol lipase (Sus scrofa); conditions: dose 4.9 mg/ml, time 30-90 min; remark: listed apart in the source
[6] = target: T1, Gastric triacylglycerol lipase (Canis lupus familiaris); assay: Inhibition of recombinant dog gastric lipase at 20:1 molar excess compound concentration preincubated for 30 mins at 25 degreeC relative to control
[7] = target: T1, Gastric triacylglycerol lipase (Canis lupus familiaris); assay: Inhibition of recombinant dog gastric lipase at 4:1 molar excess compound concentration preincubated for 30 mins at 25 degreeC relative to control
[8] = target: T3, Pancreatic lipase-related protein 2 (Cavia porcellus) (UniProt P81139); assay: Inhibition of recombinant guinea pig PL-RP2 expressed in Aspergillus oryzae at 4:1 molar excess compound concentration preincubated for 30 mins at 25 degreeC relative to control
T3 sequence (whole entry): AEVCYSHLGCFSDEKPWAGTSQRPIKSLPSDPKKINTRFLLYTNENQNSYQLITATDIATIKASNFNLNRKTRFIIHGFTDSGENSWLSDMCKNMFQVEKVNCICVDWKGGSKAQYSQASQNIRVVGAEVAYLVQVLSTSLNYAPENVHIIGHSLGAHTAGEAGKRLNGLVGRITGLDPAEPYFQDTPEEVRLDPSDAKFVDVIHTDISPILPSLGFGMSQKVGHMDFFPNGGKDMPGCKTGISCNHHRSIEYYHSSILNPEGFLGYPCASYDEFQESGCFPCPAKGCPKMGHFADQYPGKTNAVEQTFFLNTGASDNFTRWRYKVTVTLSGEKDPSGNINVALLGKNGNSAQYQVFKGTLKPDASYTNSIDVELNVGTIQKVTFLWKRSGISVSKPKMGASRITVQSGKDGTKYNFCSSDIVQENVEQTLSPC

[9] = target: T3, Pancreatic lipase-related protein 2 (Cavia porcellus); assay: Inhibition of recombinant guinea pig PL-RP2 expressed in Aspergillus oryzae at 20:1 molar excess compound concentration preincubated for 30 mins at 25 degreeC relative to control
[10] = target: T3, Pancreatic lipase-related protein 2 (Cavia porcellus); assay: Inhibition of recombinant guinea pig PL-RP2 expressed in Aspergillus oryzae preincubated for 30 mins at 25 degreeC
[11] = target: T2, Pancreatic triacylglycerol lipase (Sus scrofa); assay: Inhibition of porcine pancreatic lipase assessed as residual activity at 4.1 mg/ml under duodenal phase at pH 6.5 using liquid test meal measured after 30 to 90 mins relative to control; conditions: time 30-90 min
[12] = target: T1, Gastric triacylglycerol lipase (Canis lupus familiaris); assay: Inhibition of recombinant dog gastric lipase at 4.1 mg/ml under gastric phase at pH 5.5 using solid test meal measured up to 30 mins relative to control; conditions: time min <=30
In short: (§2)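 Gastric phase: 15 mL liquid or solid test meal (506 mg TAG) premixed with 734 µL of 4.1 mg/mL DMSO stock (2.94 mg, 7.262 µmol), then DGL to 17 µg/mL final, pH 5.5, 37 °C, stirred. Samples at 1, 15, 29 min; residual DGL activity by pH-stat; lipolysis level from TLC-FID of lipid extracts. DMSO-only controls; n = 3.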

[13] = target: T1, Gastric triacylglycerol lipase (Canis lupus familiaris); assay: Inhibition of recombinant dog gastric lipase assessed as lipolysis level at 4.1 mg/ml under gastric phase at pH 5.5 using solid test meal measured up to 30 mins (reference value: 13 +/- 1.2 %); design: scale not given: the % may be the effect or the level left; conditions: time min <=30; in short: as §2
[14] = target: T2, Pancreatic triacylglycerol lipase (Sus scrofa); assay: Inhibition of porcine pancreatic lipase assessed as lipolysis level at 4.1 mg/ml under duodenal phase at pH 6.5 using solid test meal measured at 45 mins (reference value: 24.7 +/- 0.87 %); design: scale not given: the % may be the effect or the level left
[15] = target: T2, Pancreatic triacylglycerol lipase (Sus scrofa); assay: Inhibition of porcine pancreatic lipase assessed as lipolysis level at 4.1 mg/ml under duodenal phase at pH 6.5 using liquid test meal measured at 90 mins (reference value: 63.6 +/- 2.6 %); design: scale not given: the % may be the effect or the level left
[16] = target: T2, Pancreatic triacylglycerol lipase (Sus scrofa); assay: Inhibition of porcine pancreatic lipase assessed as lipolysis level at 4.1 mg/ml under duodenal phase at pH 6.5 using solid test meal measured at 90 mins (reference value: 45.4 +/- 1.4 %); design: scale not given: the % may be the effect or the level left

Structure (SMILES) | Activity [1] [%] | Activity [2] [%] | inhibition [3] [%] | inhibition [4] [%] | inhibition [5] [%] | inhibition [6] [%] | inhibition [7] [%] | inhibition [8] [%] | inhibition [9] [%] | XI50 [10] [molar excess] | Activity [11] [%] | inhibition [12] [%] | Activity [13] [%] | Activity [14] [%] | Activity [15] [%] | Activity [16] [%]
CCCCCCCCCCC[C@@H](C[C@@H]1OC(=O)[C@H]1CCCCCC)OC(=O)[C@@H](CC(C)C)NC=O | 0 | 2.1 | 100 | 86.6 | 85.2 |  |  |  |  |  |  |  |  |  |  | 
O=c1oc(OCCOCc2ccccc2)nn1-c1cccc(Oc2ccccc2)c1 |  |  |  |  |  | 91.5 | 87.6 | 60.6 | 62.1 | 0.64 | 94.4 | 97.2 | 3.1 | 20.6 | 55.3 | 33.7
